Activity calls are given as the source filed them. No cut-off for these calls is given here.
Experiments:
[1] = tested on: Tyrosine-protein kinase JAK2 (Homo sapiens), O60674 [V617F]; conditions: HEL 92.1.7, dose 1000.0 nM, time 3.0 hrs
[2] = Induction of apoptosis in human EPC cells derived from healthy volunteers assessed as activation of caspase-3/7 level incubated for 16 hrs; assay type: toxicity, cell-based
[3] = Toxicity in SCID Beige mouse xenografted with human SET2 cells assessed as platelet count at 150 mg/kg, po administered for 18 days by ScilVET abc hematology analyzer method; assay type: organism-based; conditions: in vivo, 432 h, time 18 day
[4] = Toxicity in SCID Beige mouse xenografted with human SET2 cells assessed as increase in body weight at 150 mg/kg, po administered for 18 days relative to control; assay type: organism-based; conditions: in vivo, 432 h, time 18 day
[5] = Toxicity in athymic BALB/c nude mouse xenografted with mouse Ba/F3 cells harboring JAK2 V617F mutant assessed as hematocrit count at 150 mg/kg, po administered for 12 days by ScilVET abc hematology analyzer method; assay type: organism-based, BaF3; conditions: in vivo, 288 h, time 12 day
In short: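 BALB/c nude mice were injected in the tail vein with 2 × 10^6 Ba/F3-JAK2V617F cells in serum-free medium. Oral dosing at 50 or 150 mg/kg once daily began on day 4, with 10 mice per group and 4 naive baseline mice. Blood counts were taken on a hematology analyzer.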

[6] = Cytotoxicity against human EPC cells derived from healthy volunteers assessed as inhibition of cell viability incubated for 48 hrs by CellTiterGlo assay; assay type: toxicity, cell-based
In short: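 Erythroid progenitors expanded from PBMCs of PV patients or normal volunteers using a 2-step protocol. On day 12 of expansion, cells were exposed to compound for 48 h and viability was read by CellTiter-Glo. Day-12 cells were phenotyped by CD71/CD235A flow staining.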

[7] = Toxicity in athymic BALB/c nude mouse xenografted with mouse Ba/F3 cells harboring JAK2 V617F mutant assessed as spleen weight at 150 mg/kg, po administered for 13 days relative to control; conditions: in vivo, 312 h
[8] = Cytotoxicity against human Erythroid progenitor cells assessed as inhibition of colony growth formation; assay type: toxicity, cell-based, Erythroid progenitor cell
In short: (§1)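 PBMCs from PV patients, 2–8 × 10^5 per plate, were plated in minimal methylcellulose medium with graded drug concentrations or DMSO, in triplicate. After 14 days, erythroid (BFU-E, CFU-E) and myeloid (CFU-M, CFU-GM) colonies were counted.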

[9] = Cytotoxicity against human Myeloid progenitor cells assessed as inhibition of colony growth formation; assay type: toxicity, cell-based, Myeloid progenitor cell
In short: as §1

[10] = tested on: BaF3; assay: Cytotoxicity against mouse BaF3 cells expressing JAK2 V617F mutant xenografted in athymic BALB/c nude mouse assessed as inhibition of cell viability administered for 24 hrs by CellTiterGlo assay; assay type: toxicity, cell-based; conditions: in vivo, po, 150 mg/kg
[11] = Toxicity in athymic BALB/c nude mouse xenografted with mouse Ba/F3 cells harboring JAK2 V617F mutant assessed as platelet count at 150 mg/kg, po administered for 12 days by ScilVET abc hematology analyzer method; assay type: organism-based, BaF3; conditions: in vivo, 288 h, time 12 day
In short: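 Engraftment model: BALB/c nude mice were given 2 × 10^6 Ba/F3-JAK2V617F cells i.v. by tail vein. Once-daily oral gavage (10 ml/kg) of 50 or 150 mg/kg began on day 4 after inoculation, with 10 mice per group and four naive mice as baseline. Blood counts were taken on a veterinary hematology analyzer.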

[12] = Toxicity in SCID Beige mouse xenografted with human SET2 cells assessed as decrease in body weight at 75 mg/kg, po administered for 18 days relative to control; assay type: organism-based; set-up: scale not given: the % may be the effect or the level left; conditions: in vivo, 432 h, time 18 day
[13] = Toxicity in athymic BALB/c nude mouse xenografted with mouse Ba/F3 cells harboring JAK2 V617F mutant assessed as weight loss at 150 mg/kg, po administered for 12 days; assay type: organism-based, BaF3; conditions: in vivo, 288 h, time 12 day
In short: (§2)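 Ba/F3-JAK2V617F cells (2 × 10^6 in serum-free medium) were injected into the tail vein of BALB/c nude mice. From day 4 after inoculation, mice got SB1518 by oral gavage (10 ml/kg) at 50 or 150 mg/kg once daily. Groups held 10 mice, and four naive mice gave baseline values.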

[14] = Toxicity in SCID Beige mouse xenografted with human SET2 cells assessed as hematocrit count at 150 mg/kg, po administered for 18 days by ScilVET abc hematology analyzer method; assay type: organism-based; conditions: in vivo, 432 h, time 18 day
[15] = Toxicity in SCID Beige mouse xenografted with human SET2 cells assessed as leukopenia at 150 mg/kg, po administered for 18 days by ScilVET abc hematology analyzer method; assay type: organism-based; conditions: in vivo, 432 h, time 18 day
[16] = Induction of apoptosis in human EPC cells derived from polycythemia vera patients assessed as activation of caspase-3/7 level incubated for 16 hrs; assay type: toxicity, cell-based; conditions: human, epc, time 16 hrs
[17] = Toxicity in athymic BALB/c nude mouse xenografted with mouse Ba/F3 cells harboring JAK2 V617F mutant assessed as liver weight at 150 mg/kg, po administered for 12 days relative to control; assay type: organism-based, BaF3; conditions: in vivo, 288 h, time 12 day
In short: as §2

[18] = AUC (0 to infinity) in athymic BALB/c nude mouse xenografted with mouse BaF3 cells at 150 mg/kg, po administered for 24 hrs by HPLC analysis; assay type: ADME, organism-based; conditions: in vivo

Chain of Tyrosine-protein kinase JAK2 (Homo sapiens), O60674 [V617F] (O60674 whole entry V617F): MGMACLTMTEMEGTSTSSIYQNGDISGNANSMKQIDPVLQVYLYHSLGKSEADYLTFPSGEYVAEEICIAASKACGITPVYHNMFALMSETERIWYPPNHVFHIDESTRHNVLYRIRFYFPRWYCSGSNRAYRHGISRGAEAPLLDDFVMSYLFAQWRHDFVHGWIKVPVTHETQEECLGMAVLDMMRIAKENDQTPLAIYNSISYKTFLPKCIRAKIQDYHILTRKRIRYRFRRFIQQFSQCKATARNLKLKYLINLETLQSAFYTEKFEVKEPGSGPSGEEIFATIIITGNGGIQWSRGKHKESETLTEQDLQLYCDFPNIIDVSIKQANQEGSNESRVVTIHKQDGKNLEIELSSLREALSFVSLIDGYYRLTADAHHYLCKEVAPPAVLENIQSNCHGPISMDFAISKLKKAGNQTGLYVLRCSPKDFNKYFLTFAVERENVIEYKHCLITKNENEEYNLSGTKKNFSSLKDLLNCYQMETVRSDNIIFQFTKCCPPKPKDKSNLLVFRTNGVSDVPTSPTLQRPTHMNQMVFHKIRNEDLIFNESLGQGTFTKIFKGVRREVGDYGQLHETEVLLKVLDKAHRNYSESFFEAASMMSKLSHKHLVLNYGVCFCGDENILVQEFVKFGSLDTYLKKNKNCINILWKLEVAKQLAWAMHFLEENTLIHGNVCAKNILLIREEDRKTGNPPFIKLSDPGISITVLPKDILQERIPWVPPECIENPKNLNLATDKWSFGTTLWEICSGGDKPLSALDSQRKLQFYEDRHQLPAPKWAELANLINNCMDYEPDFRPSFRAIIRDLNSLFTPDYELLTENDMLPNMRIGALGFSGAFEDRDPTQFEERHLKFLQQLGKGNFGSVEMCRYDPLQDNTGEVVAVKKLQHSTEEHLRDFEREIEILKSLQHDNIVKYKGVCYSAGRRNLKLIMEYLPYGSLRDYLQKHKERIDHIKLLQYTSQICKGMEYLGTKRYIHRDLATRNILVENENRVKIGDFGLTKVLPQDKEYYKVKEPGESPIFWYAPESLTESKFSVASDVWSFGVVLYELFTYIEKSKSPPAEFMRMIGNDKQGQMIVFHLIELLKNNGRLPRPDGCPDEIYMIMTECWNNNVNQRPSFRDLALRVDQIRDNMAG

inhibition [1]	AUC(0-inf) [18]	Compound	EC50 at 16 h ([2]; EPC cells derived from healthy volunteers)	Activity ([2]; epc, 16 h)	Activity [3]	Activity [4]	Activity [5]	IC50 at 48 h [6]	Activity [7]	IC50 [8]	IC50 [9]	FIC50 [10]	Activity [11]	Activity [12]	Activity [13]	Activity [14]	Activity [15]	Activity [16]	Activity [17]
Active		Cc1cnc(Nc2ccc(OCCN3CCCC3)cc2)nc1Nc1cccc(S(=O)(=O)NC(C)(C)C)c1																	
	220 ng·h/mL	C1=C/COCc2cc(ccc2OCCN2CCCC2)Nc2nccc(n2)-c2cccc(c2)COC/1 [PACRITINIB]	224 nM	Dose-Dependent Effect	Non-Toxic	0.2%	Non-Toxic	230 nM	60%	63 nM	63 nM	0.16 µM	Non-Toxic	10.1%	Non-Toxic	Non-Toxic	Non-Toxic	Dose-Dependent Effect	92%
Active		CC(C)(C)c1nc2c3ccc(F)cc3c3c(=O)[nH]ccc3c2[nH]1																	

— ChEMBL document CHEMBL5705894, “SB1518, a novel macrocyclic pyrimidine-based JAK2 inhibitor for the treatment of myeloid and lymphoid malignancies” (Leukemia, 2011)
